# In PubChem BioAssay:
# Active and inactive are the calls of the source.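 Rule for the calls, unless noted: active = viability at or below 10% of carrier control in both of two separate runs; inconclusive = viability at or below 10% in only one of the two runs; inactive = the rest.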
# Assays:
# [1] = Her2 expression decrease, cell viability multiplex – SKBR3 breast tumor cells, AlphaScreen, ATP viability, primary screen (AID 461;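 active = Her2 level under about 52% in both replicate screens, with viability over 70% of control, limit read from the data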;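 for Her2 level: lower value means less Her2 protein in the cells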;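 for viability: percent of carrier control wells set as 100% viability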); conditions: SKBR3 Her2 protein level, 18-24 h, measured here: SKBR3 viability, ATP luminescence, at 10 µM
# [2] = target: Receptor tyrosine-protein kinase erbB-2 (Homo sapiens) (UniProt P04626); assay: as above; conditions: 18-24 h, at 10 µM, stronger effect = lower value
# [3] = reduced viability of SK-BR-3 breast cancer cells – cell-based, 24 h, human, pilot screen (AID 572); conditions: SK-BR-3 viability, CellTiter-Glo luminescence, at 10 µM, stronger effect = lower value;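 note: compound exposure lasted between 18 and 24 h rather than exactly 24 h; 100% = carrier-treated control wells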
# [4] = HUVEC growth inhibition – cell-based, human, primary screen (AID 575;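 active = viability at or below 30% in both replicate assays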;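 note: 100% = median of untreated cell wells with 0.1% DMSO on each plate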); conditions: HUVEC proliferation, CellTiter-Glo luminescence, 72 h; at 10 µM; stronger effect = lower value
# In short: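 Assay system: primary human umbilical vein endothelial cells / Buffer or medium: endothelial basal medium with 2% FBS plus growth supplements / Compound dosing: one dose, 10 µM final, 0.1% DMSO / Timing: 72 h treatment at 37 °C / Signal: CTG luminescence / Benchmarks: 32 DMSO-only cell-control wells (high), 32 MePR drug-control wells (low) per plate / Plate: collagen-coated 384-well format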
# [5] = H69AR cell proliferation blockers – human, duplicate replicates, primary screen (AID 580;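 active = viability at or under a set limit in both replicates, limit being median viability minus 3 SD, cut at about 48% in these data, passing the limit was not always enough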;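 note: 100% = mean luminescence of untreated wells and 0% = no signal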); conditions: H69AR lung tumor cells viability, ATP luminescence, 72 h; at 10 µM; stronger effect = lower value
# [6] = MRP1 drug-resistance reversers in H69AR cells – cell-based, doxorubicin co-treatment, pilot screen (AID 601;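 active = viability loss from added drug above about 55%, and viability with drug at most 40%, in both replicates, limit read from the data, passing the limit was not always enough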); conditions: CellTiter-Glo, 72 h, at 10 µM; for differential viability (reversal): stronger effect = higher value
# [7] = yeast transport mutant growth inhibition pilot in 384-well plates, post-Golgi transport modulator project (AID 636; in the data active = inhibition above about 31%); conditions: absorbance 615 nm, about 18 h, stronger effect = higher value
# [8] = growth suppression of yeast trafficking mutant, preliminary HTS, modulators of trafficking downstream of Golgi apparatus project, 1536-format plate, OD 615 nm (AID 637; in the data active = inhibition above about 30%); conditions: yeast transport mutant growth, absorbance 615 nm, 18 h; stronger effect = higher value
# [9] = H69AR cells + 2 uM doxorubicin, measured here: viability with 2 uM doxorubicin, stronger effect = lower value
# [10] = H69AR cells, compound alone cytotoxicity
# Chain of Receptor tyrosine-protein kinase erbB-2 (Homo sapiens) (P04626 whole entry, looked up): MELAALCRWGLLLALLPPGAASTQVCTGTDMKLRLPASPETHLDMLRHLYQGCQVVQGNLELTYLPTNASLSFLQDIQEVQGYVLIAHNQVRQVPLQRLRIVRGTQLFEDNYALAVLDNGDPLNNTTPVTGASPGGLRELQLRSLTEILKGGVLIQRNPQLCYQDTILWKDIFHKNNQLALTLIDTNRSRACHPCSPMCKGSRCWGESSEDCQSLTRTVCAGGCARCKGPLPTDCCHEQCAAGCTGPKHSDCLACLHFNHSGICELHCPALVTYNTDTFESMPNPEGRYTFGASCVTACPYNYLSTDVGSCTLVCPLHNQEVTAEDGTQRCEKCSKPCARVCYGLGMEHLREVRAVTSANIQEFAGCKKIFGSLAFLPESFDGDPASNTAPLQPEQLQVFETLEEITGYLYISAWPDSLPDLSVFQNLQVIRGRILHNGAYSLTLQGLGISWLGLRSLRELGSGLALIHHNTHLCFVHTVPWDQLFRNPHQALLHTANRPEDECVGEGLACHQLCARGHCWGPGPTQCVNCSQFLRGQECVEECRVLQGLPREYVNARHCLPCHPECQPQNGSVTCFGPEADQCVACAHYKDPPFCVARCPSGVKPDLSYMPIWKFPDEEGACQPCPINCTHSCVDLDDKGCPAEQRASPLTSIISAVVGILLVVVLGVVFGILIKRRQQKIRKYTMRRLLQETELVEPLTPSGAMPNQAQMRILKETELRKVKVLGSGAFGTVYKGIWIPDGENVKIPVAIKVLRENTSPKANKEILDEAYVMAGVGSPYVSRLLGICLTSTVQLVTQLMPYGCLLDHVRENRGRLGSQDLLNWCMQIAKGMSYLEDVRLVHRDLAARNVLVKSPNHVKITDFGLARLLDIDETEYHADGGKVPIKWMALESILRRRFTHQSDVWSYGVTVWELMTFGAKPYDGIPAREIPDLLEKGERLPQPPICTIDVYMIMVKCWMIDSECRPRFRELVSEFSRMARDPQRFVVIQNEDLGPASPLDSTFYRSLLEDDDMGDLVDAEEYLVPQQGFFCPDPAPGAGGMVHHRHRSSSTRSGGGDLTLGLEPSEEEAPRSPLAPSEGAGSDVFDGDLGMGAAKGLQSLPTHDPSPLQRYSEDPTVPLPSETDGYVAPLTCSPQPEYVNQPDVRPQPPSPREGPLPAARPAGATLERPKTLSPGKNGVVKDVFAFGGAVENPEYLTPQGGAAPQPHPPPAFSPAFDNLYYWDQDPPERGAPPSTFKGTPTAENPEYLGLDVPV
Structure (SMILES),viability [1] [%],Her2 level [2],viability [3],viability [4],viability [5],differential viability (reversal) ([6]; H69AR cells + 2 uM doxorubicin),"viability [6, 9] [%]","viability [6, 10] [%]",inhibition [7],inhibition [8]
Cc1c(NS(=O)(=O)c2ccc3c(c2)c(=O)n(C)c(=O)n3C)c(=O)n(-c2ccccc2)n1C,99.5,85.5% (inactive),99.5% (inactive),77.8% (inactive),95.7% (inactive),6.11% (inactive),89.6,95.7,-4.4% (inactive),7.7% (inactive)
CC(CCc1ccccc1)NCc1ccncc1 (stereo not given),102,99.5% (inactive),102% (inactive),108% (inactive),84.9% (inactive),-4.29% (inactive),89.2,84.9,-6.53% (inactive),0.48% (inactive)
CCC(C(=O)NC1CCCC1)N(Cc1ccco1)C(=O)Cn1nnc(-c2ccc(C)cc2)n1 (stereo not given),97.5,97% (inactive),97.5% (inactive),106% (inactive),92.3% (inactive),-1.87% (inactive),94.2,92.3,-3.33% (inactive),-3.44% (inactive)
O=C(Cn1nc(-c2ccc3c(c2)OCCO3)ccc1=O)Nc1ccc(N2CCOCC2)cc1,94,108% (inactive),94% (inactive),112% (inactive),110% (inactive),16.4% (inactive),93.2,110,-3.03% (inactive),0.17% (inactive)
Cn1nnnc1SCC(=O)N1CCN(c2cccc(Cl)c2)CC1,108,89% (inactive),108% (inactive),97.2% (inactive),85.6% (inactive),8.05% (inactive),77.5,85.6,-1.43% (inactive),-1.11% (inactive)
COC(=O)c1ccccc1S(=O)(=O)N(CCCO)Cc1cc2c(C)ccc(C)c2[nH]c1=O,84.5,106% (inactive),84.5% (inactive),75.3% (inactive),79.3% (inactive),-2.33% (inactive),81.6,79.3,-4.73% (inactive),-5.25% (inactive)
CCCOc1ccc([C@@H]2C3CN(C(=O)OCC)CC=C3C(C#N)=C(N)C2(C#N)C#N)cc1OC (stereo not given in full),88,40% (active),88% (inactive),85.2% (inactive),63.4% (inactive),-11.8% (inactive),75.2,63.4,-7.03% (inactive),0% (inactive)
Cc1c(C(=O)OC2CCCCC2)[nH]c2c1C(=O)CC(C)(C)C2,82.5,116% (inactive),82.5% (inactive),48.8% (inactive),78.8% (inactive),-3.71% (inactive),82.5,78.8,-3.55% (inactive),-17.5% (inactive)
CCCOc1cccc(-c2nnc(N)s2)c1,102,121% (inactive),102% (inactive),87.4% (inactive),100% (inactive),21.6% (inactive),78.5,100,-4.8% (inactive),-5.56% (inactive)
CNC(=O)c1ccc(N(Cc2ccccc2C)S(C)(=O)=O)cc1,98,102% (inactive),98% (inactive),102% (inactive),93.6% (inactive),0.93% (inactive),92.7,93.6,-3.87% (inactive),-2.95% (inactive)
CCOc1ccc(S(=O)(=O)n2nc(C)cc2C)c2ccccc12,83.5,89.5% (inactive),83.5% (inactive),71.2% (inactive),79.7% (inactive),2.17% (inactive),77.6,79.7,-1.03% (inactive),2% (inactive)
CCn1c(SCC(N)=O)nc2c1c(=O)n(C)c(=O)n2C,107,95% (inactive),107% (inactive),90% (inactive),95.9% (inactive),4.83% (inactive),91.1,95.9,-2.63% (inactive),-1.27% (inactive)
CCOc1ccccc1N(C(=O)Cn1nnnc1-c1ccc(C)o1)C(CC)C(=O)NC(C)(C)C (stereo not given),88.5,105% (inactive),88.5% (inactive),120% (inactive),88.5% (inactive),-14.7% (inactive),103,88.5,1.51% (inactive),4.6% (inactive)
Cc1cc(-c2ccc(F)cc2)nc2cc(C(N)=O)nn12,94.5,104% (inactive),94.5% (inactive),84.6% (inactive),87.6% (inactive),-1.99% (inactive),89.6,87.6,-2.47% (inactive),17.3% (inactive)
